Results taken from ChEMBL document CHEMBL4513216, “Probing the Open Global Health Chemical Diversity Library for Multistage-Active Starting Points for Next-Generation Antimalarials” (ACS Infect Dis, 2020).

Assay: Toxicity liver stage against HepG2, at 10uM
Format: cell-based
Set-up: test concentration 10 uM, cell line HepG2-A16-CD81EGFP
Settings: human, HepG2-A16-CD81EGFP cells; read-out: INHIBITION
Outline: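 Uninfected HepG2-A16-CD81EGFP cells, 3 × 10^3 per well, 1536-well, plated on prespotted compound at 10 μM final, parasite-free screening media added to match infected plates; puromycin 10 μM positive, DMSO 0.5% negative; run in parallel with 48 h PbLuc assay at 37 °C, 5% CO2; viability by CellTiter-Glo luminescence, normalized to controls.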

Structure (SMILES) | cytotoxicity at 10 µM
Cn1c2ccc(F)cc2c2ncn(CCN3CCOCC3)c(=O)c21 | 18.2%
CCn1cnnc1CNc1nc(C)nc2scc(CC(C)C)c12 | -3.17%
CC(C)(C)c1cc(C[C@H]2CNCC[C@H]2CC(=O)Nc2ccccc2)no1 | -2.4%
CC(C)(O)CN1CC(C)(C)CN(C(=O)CCc2ccccc2)CC1=O | 2.37%
CC(=O)N1CC[C@@]2(O)CCCC[C@H]2[C@@H]1c1ccccc1 | 2.41%
CCOc1c(C(N)=O)cn(C)c1-c1nc2cc(NC(C)=O)ccc2n1C | -46.9%
CCSc1nc(N)c(NC(=O)c2ccc(OC)c(OC)c2)c(=O)[nH]1 | -6.24%
CC(C)CSc1ccc(-n2cccn2)nn1 | -218%
COc1ccccc1C(=O)NCC(c1cccn1C)N1CCOCC1 (stereo unspecified) | 7.11%
Cn1cnc(S(=O)(=O)NCC2(O)CCc3ccccc32)c1 (stereo unspecified) | 11.6%
O=C(NCc1cc(C2CC2)n(C2CCCC2)n1)C1CC1 | 2.16%
Cc1oncc1C(=O)N1CC2CC1(C(=O)N(C)C)C2 | -0.95%
O=C(C1CCCO1)N1CCC2(CC1)COCCN2CC1CC1 (stereo unspecified) | 2.79%
O=C1COc2ccc(S(=O)(=O)NCc3ccccc3)c3c2N1CCC3 | -7.48%
CC(C)CCn1nc(CNc2ccc(Br)cc2)nc1O | 9.84%
CN(C)CCNC(=O)c1ccccc1NC(=O)c1cc(Cl)ccc1Cl | -1.02%
CN1CC(Oc2ccccc2)=NC(SCC(=O)Nc2ccc(Cl)cc2)=N1 | -10.2%
CCCNC(=O)c1nn(CC)cc1NC(=O)c1cn(C)nc1C | -5.63%
Cc1nn(C)c2cnn(CC(=O)NCc3ccc(F)cc3)c12 | 8.27%
CC(O)c1cccc(Nc2nc(NCCO)c3ccccc3n2)c1 (stereo unspecified) | 18.4%
CCn1nccc1CNC(=O)Cn1cc2c(n1)c(C)nn2C(C)C | -4.7%
c1cncc(CNc2ccccc2-c2nn[nH]n2)c1 | 9.35%
O=C1CO[C@H]2CN(Cc3cccc(F)c3F)C[C@@H]2N1C1CCOCC1 | -12.3%

Structure (SMILES) | cytotoxicity at 10 µM
Cc1cc(C)nc(Nc2cccc(C3CCCN(S(C)(=O)=O)C3)n2)n1 (stereo unspecified) | -9.62%
Cc1cc(C(=O)N2CCCC2c2nc(C)cc(O)n2)on1 (stereo unspecified) | -15.2%
COCCN1CCC(Cc2cncc(-c3ccc(C(=O)O)cc3)n2)C1 (stereo unspecified) | -0.413%
CC1(C(=O)N2CCOCC2)CN(Cc2ccccn2)CCO1 (stereo unspecified) | 2.86%
Cc1noc2nc(C3CCN(Cc4ccncc4)CC3)cc(C(F)F)c12 | 6.54%
c1c[nH]c2nc(C3CCCNC3)nc-2c1 (stereo unspecified) | 8.35%
CC(C)(C)c1cc(NC(=O)NCCc2nnc3n2CCC3)c(C#N)s1 | 14.1%
CC(=O)N1CCN(c2ccccc2CNc2cc(F)cc(F)c2)CC1 | 3.7%
CN(c1ncccc1C#N)C1CCN(CCc2ccncc2)CC1 | 28.7%
COc1ccccc1C(C#N)NC(=O)c1cccc2c1oc(=O)n2C (stereo unspecified) | 3.3%
Cn1cc(-c2ncc(C(=O)NCCCn3ccccc3=O)s2)cn1 | 4.13%
CC(C)c1noc(CCC(=O)NCC(c2ccco2)N2CCCC2)n1 (stereo unspecified) | -9.71%
CN1CCCC(N(C)C(=O)c2ccc(NC(=O)c3cc[nH]n3)cc2)C1 (stereo unspecified) | 0.624%
CC(C)CC(NCc1ccsc1)c1ccccn1 (stereo unspecified) | -2.56%
Cc1nc(CNCC2CNc3ccnn3C2)cs1 (stereo unspecified) | -8.71%
Cc1cccc(N2CCN(CCS(=O)(=O)c3ccc(Br)cc3)CC2)c1C | 21.9%
O=C1C(N2CCOC3(CCCC3)C2)CCN1C1CC1 (stereo unspecified) | 9.4%
COCCNS(=O)(=O)c1ccc(Cl)c(C(=O)N(C)Cc2ccsc2)c1 | -1.39%
Cc1nn(C)c2ncc(S(=O)(=O)N3CCCC(C)CC3)cc12 (stereo unspecified) | 2.6%
COc1cc(CN(C)C(=O)NCCC(=O)NC2CCCC2)ccc1SC | -8.9%
Cc1ccc(C2COCCN2C(=O)c2ccc(F)c(F)c2)o1 (stereo unspecified) | 4.96%
CCOc1ccccc1N(C)C(=O)c1cscn1 | -0.704%
CC(C)(C)c1noc(OCC(=O)NCC(F)(F)F)n1 | 8.81%

Structure (SMILES) | cytotoxicity at 10 µM
CCS(=O)(=O)CCNC(=O)C1(c2cccc(Cl)c2)CC1 | -4%
Cc1nc(C(=O)N(C)CC2CC2)nn1-c1ccccc1C(C)C | 5.38%
CCc1nnc(CN2CCCC(Cn3nc(C)nc3C)C2)o1 (stereo unspecified) | 6.81%
CCOc1ncccc1C(=O)NCC(O)c1ccc(F)c(F)c1 (stereo unspecified) | 9.45%
CC(C)NC(=O)NCC(Cc1ccc(F)cc1)C(N)=O (stereo unspecified) | 12.8%
CC(C)c1nnc2n1CC(CNCc1cccnc1)CC2 (stereo unspecified) | 6.59%
COc1ccc(F)cc1CSCC(=O)N(C)C1CC1 | 0.611%
O=S(=O)(C/C=C/c1ccccc1)Cc1nc(C2CC2)no1 | -12.4%
Cc1cc(CNC(=O)CN2CCN(C(=O)OC(C)(C)C)CC2)ccc1F | -11.2%
CC(C)N(C)C(=O)c1ccc(CNc2ncc(C#N)cc2Cl)cc1 | 15.9%
Cc1nn(C)c2ncc(CN3CCCCCC3)cc12 | 0.106%
CCOc1cc(F)ccc1NC(=O)NCC(c1cnn(C)c1)N(C)C (stereo unspecified) | 5.09%
CN1CC(C(=O)NCc2cccnc2OCC(F)(F)F)CC1=O (stereo unspecified) | -6.6%
CC1CN(C(=O)CCc2cc(Br)cs2)CCO1 (stereo unspecified) | -8.48%
O=S(=O)(Cc1ccccc1F)NC(CO)c1ccco1 (stereo unspecified) | 6.6%
CCc1ccc(C(=O)N2CCCC(n3cncn3)C2)o1 (stereo unspecified) | -9.78%
O=C1CO[C@@H]2CN(S(=O)(=O)c3ccccc3F)C[C@H]2N1 | 0.0416%
Cc1ccc2c(c1)C1(CCN(C(N)=O)CC1)CN2CC1CC1 | -109%
CNC(=O)CC1CC2(CCNCC2)c2cc(F)ccc21 (stereo unspecified) | -107%
CS(=O)(=O)N[C@@H]1CCN(Cc2cccnc2)[C@H]1Cc1cccnc1 | -70.2%
CCN1Cc2c(C(=O)NC)ncn2-c2ccccc2S1(=O)=O | -73%
O=S(=O)(c1ccccc1)N1CC[C@]2(C[C@@H](OCC3CC3)CO2)C1 | -81.3%
Nc1ccnc(N2CCCC(CO)(Cc3cccc(Cl)c3)C2)n1 (stereo unspecified) | 0.528%

Structure (SMILES) | cytotoxicity at 10 µM
Cc1nc(CCCNC(=O)C2CC(=O)N(C3CCCC3)C2)sc1C (stereo unspecified) | 3.01%
CCNC(=O)CN1CCCC(c2ccc(C(=O)O)cc2)C1 (stereo unspecified) | 8.57%
CC(C)[C@H]1CN(Cc2nccn2C)C[C@@H]1NC(=O)COCC(N)=O | -0.0298%
CCCN1CC(NC(=O)Nc2nc(C)n(C(C)C)n2)CC1=O (stereo unspecified) | -3.04%
CCOCc1nc(-c2ccc(F)cc2Cl)n(C)n1 | -10.2%
CNc1cc(C)nc(N2C[C@H](NC(=O)C3CCOCC3)[C@@H](C3CC3)C2)n1 | 4.41%
Cc1noc(C)c1CN(C)C(=O)c1cnc(C2CC2)nc1O | -4.65%
C[C@@H]1CN(C2CCN(Cc3nn(C)c4cccc(Cl)c34)CC2)C[C@H](C)O1 | -6.48%
Cc1csc2ncn(C(C)Cc3cccnc3)c(=O)c12 (stereo unspecified) | 6.9%
CN(Cc1n[nH]c(=O)n1Cc1ccco1)S(C)(=O)=O | -1.25%
Cc1cc(CN(C)C(=O)C(c2ccccc2C)N(C)C)on1 (stereo unspecified) | 3.65%
COc1ccc([C@@H]2CN(C(=O)CS(C)(=O)=O)C[C@H]2NC(C)=O)cc1 | 0.541%
CSc1nc(C)cc(N2CCC(c3ncc[nH]3)CC2)n1 | -10.6%
O=C(c1cccnc1N1CCOC(c2ccc(F)cc2)C1)N1CCCC1 (stereo unspecified) | 8.04%
CNC(=O)C(C)(C)NC(=O)c1cc(COc2cccc(C(C)=O)c2)[nH]n1 | 3.69%
O=c1[nH]c(-c2ccccc2F)nc2c1CCNC2 | -2.72%
CCc1ccc2nc(-c3cnn(C)c3)cc(C(=O)N3CCOCC3)c2c1 | -2.96%
CSCCCN1CCC[C@]2(C(=O)O)CN(c3cnccn3)CC[C@@H]12 | 8.26%
Cn1cccc1-c1cc(C(=O)N2CC(c3cccnc3)C2)[nH]n1 | -13.7%
CC(O)CN1CCC(CNCc2ccc(OC(F)(F)F)cc2)CC1 (stereo unspecified) | -13.6%
CCc1nc(C2CCCN(C(=O)c3c(C)noc3C)C2)no1 (stereo unspecified) | -12.8%
Cc1nnc2n1CCN(CCC(=O)Nc1sccc1C#N)C2 | -2.28%
CCc1nnc2n1CCN(CC(=O)Nc1cc(C(C)(C)C)nn1C)C2 | -5.77%

Structure (SMILES) | cytotoxicity at 10 µM
OC(COCc1ccc(Cl)cc1)CN1CCC(c2ccn[nH]2)CC1 (stereo unspecified) | -7.21%
CC(NC(=O)c1cccs1)C(=O)NCc1ccccc1CN1CCCC1 (stereo unspecified) | -14.2%
Cc1ccc(NC2CCN(C(=O)COc3cccnc3)CC2)nn1 | 1.3%
CCOc1ncccc1C(=O)NCCN(CC)C1CC1 | 4.4%
O=C(c1ccn[nH]1)N1CCCC(n2cncn2)C1 (stereo unspecified) | 1.56%
CCN(Cc1nc2c(cnn2C)c(=O)[nH]1)Cc1cccs1 | 1.49%
O=C1COc2c(cccc2C(=O)N2CCCCC2Cn2cccn2)N1 (stereo unspecified) | 4.07%
C=C(C)CN1CCN(Cc2cnc(-c3ccc(OC)cc3)nc2)CC1 | -3.41%
CNC(=O)c1cccc(C2CNCCN2C(=O)c2cccc(F)c2)c1 (stereo unspecified) | -7.9%
O=C(c1ccco1)N1CCOC2(COCCN(c3ncccn3)C2)C1 (stereo unspecified) | -102%
COCCN1C(=O)CCC12CCCN(Cc1ccccc1F)C2 (stereo unspecified) | 3.64%
CN(C)C(=O)[C@@H]1C[C@@H]2[C@@H](CCN2Cc2nccs2)O1 | -1.42%
c1cnc(N2CCO[C@H]3CN(CC4CCOC4)C[C@H]32)cn1 (stereo partly specified) | -104%
c1nc(CNC2CCOCC2)c2n1CCCN(CC1CC1)C2 | -69.1%
O=C(c1ccsc1)N1CCO[C@@H]2CN(Cc3ccco3)CC[C@@H]2C1 | -98.6%
CCS(=O)(=O)N1C[C@@H](OCc2cccnc2)[C@H]2OCCC[C@H]21 | 3.6%
CC(C)CC(=O)NCCn1nc(C2CCNC2)c2cccnc21 (stereo unspecified) | -25%
COCC1CN(Cc2ccccn2)Cc2cn(C)nc21 (stereo unspecified) | -78.6%
O=C1Nc2ccccc2C12CCN(Cc1cccs1)CC2 | -0.184%
